{
  "source": "ChEMBL document CHEMBL3351368",
  "about": "“Biphenyl-4-carboxylic acid [2-(1H-indol-3-yl)-ethyl]-methylamide (CA224), a nonplanar analogue of fascaplysin, inhibits Cdk4 and tubulin polymerization: evaluation of in vitro and in vivo anticancer activity” (J Med Chem, 2014)",
  "key": {"[1]": {"target": "Glycogen synthase kinase-3 beta (Homo sapiens) (UniProt P49841)", "sequence (P49841 whole entry, looked up)": "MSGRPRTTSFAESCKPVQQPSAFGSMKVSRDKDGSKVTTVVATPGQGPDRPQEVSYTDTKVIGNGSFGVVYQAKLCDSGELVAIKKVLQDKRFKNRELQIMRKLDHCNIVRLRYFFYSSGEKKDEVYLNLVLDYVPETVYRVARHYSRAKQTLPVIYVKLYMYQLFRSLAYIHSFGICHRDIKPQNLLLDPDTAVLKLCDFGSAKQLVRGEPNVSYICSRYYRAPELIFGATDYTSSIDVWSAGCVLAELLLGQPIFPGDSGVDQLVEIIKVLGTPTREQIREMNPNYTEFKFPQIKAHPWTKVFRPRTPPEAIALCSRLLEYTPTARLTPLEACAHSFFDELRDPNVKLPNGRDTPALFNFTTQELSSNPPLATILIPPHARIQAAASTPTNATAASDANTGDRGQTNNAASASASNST", "assay": "Inhibition of human GSK3beta assessed as enzyme activity at 10 uM"}, "CYP2D6": {"target": "CYP2D6 (Homo sapiens, UniProt P10635)", "sequence (P10635 whole entry)": "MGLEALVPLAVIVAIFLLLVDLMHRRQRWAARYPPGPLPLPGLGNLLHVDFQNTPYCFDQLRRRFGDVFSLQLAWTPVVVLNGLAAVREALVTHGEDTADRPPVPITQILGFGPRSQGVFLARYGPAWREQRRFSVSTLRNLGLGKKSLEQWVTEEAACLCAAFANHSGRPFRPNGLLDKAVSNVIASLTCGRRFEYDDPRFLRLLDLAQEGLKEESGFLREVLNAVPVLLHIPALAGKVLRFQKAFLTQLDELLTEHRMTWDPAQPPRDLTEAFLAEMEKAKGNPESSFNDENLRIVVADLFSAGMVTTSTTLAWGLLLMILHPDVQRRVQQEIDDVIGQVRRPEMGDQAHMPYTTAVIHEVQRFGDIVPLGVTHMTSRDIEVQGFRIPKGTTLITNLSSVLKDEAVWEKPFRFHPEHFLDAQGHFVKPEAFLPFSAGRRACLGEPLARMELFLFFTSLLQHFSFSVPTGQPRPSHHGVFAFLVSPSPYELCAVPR", "assay": "Inhibition of human recombinant CYP2D6 at 10 uM", "format": "ADME"}, "[2]": {"assay": "Cmax in BALB/c mouse at 10 mg/kg, po", "format": "ADME, organism-based", "set-up": "dose 10 mg/kg, route oral", "conditions": "in vivo", "in_short": "(§1)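 BALB/c mice given a single dose of 1.0 mg/kg IV or 10 mg/kg orally; plasma concentration followed over time and pharmacokinetic parameters derived from the time-concentration profile.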"}, "[3]": {"target": "Cyclin-dependent kinase 7/ cyclin H (Homo sapiens) (UniProt P51946+P50613)", "assay": "Inhibition of human CDK7/cyclinH assessed as enzyme activity at 10 uM", "format": "protein-complex assay"}, "[4]": {"assay": "Cell cycle arrest in mouse BNL-CL2 cells assessed as accumulation of cells at G0/G1 phase at IC50 concentration after 48 hrs by flow cytometry (reference value: 57%)", "format": "functional", "in_short": "(§2)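 Normal (BNL CL2) and SV40 large T-antigen transformed (BNL SV A.8) mouse embryonic hepatic cells were treated at IC50 or IC70 concentration for 48 h. Analysis was by FACS, with apoptosis taken as % cells in the sub-G1 peak. Untreated cells served as control.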"}, "MiaPaCa [5]": {"tested_on": "MiaPaCa", "assay": "Effect on p53 level in p53His273 mutant, pRb+ human MiaPaCa cells at IC50 concentration after 48 hrs by Western blot analysis", "format": "functional"}, "Homo sapiens": {"species": "Homo sapiens", "assay": "Inhibition of human PKA assessed as enzyme activity at 10 uM"}, "[6]": {"assay": "Cell cycle arrest in mouse BNL-SVA.8 cells assessed as accumulation of cells at G0/G1 phase at IC50 concentration after 48 hrs by flow cytometry (reference value: 64%)", "format": "functional", "in_short": "as §2"}, "Mus musculus": {"tested_on": "Mus musculus", "assay": "Toxicity in human HCT116 cells xenografted in SCID mouse at 100 mg/kg, ip relative to untreated control", "format": "organism-based, HCT-116", "set-up": "dose 100 mg/kg, route intraperitoneal", "conditions": "in vivo", "in_short": "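SCID male mice, 18-25 g, 6-8 weeks old, received 6.6 × 10^6 HCT-116 cells subcutaneously on the dorsal side. Randomized into groups of 7 at 4-6 mm tumors (about 5 days), then dosed intraperitoneally for 9 consecutive days. Tumor size recorded every 2-5 days, weight = L×W²×0.5; %GI = 100 − %T/C. Body weight taken daily relative to start; Student t-test.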"}, "NCI-H1299 [7]": {"tested_on": "NCI-H1299", "assay": "Induction of apoptosis in p53 null, pRb+ human NCI-H1299 cells assessed as fragmented nuclei/distrupted cell membrane after 24 hrs by DAPI staining-based flow cytometry"}, "[8]": {"assay": "Solubility in simulated gastric fluid", "format": "ADME"}, "Tubulin (Homo sapiens) [9]": {"target": "T1, Tubulin (Homo sapiens) (UniProt P68371+Q9H4B7+P0DPH7+P68366+Q13509+Q71U36+P04350+Q3ZCM7+P07437+P68363+Q9BQE3+Q6PEY2+Q13885+Q9BVA1+Q9BUF5)", "assay": "Inhibition of tubulin (unknown origin) polymerization assessed as decrease in Vmax measured at 2.5 uM by spectrophotometry", "format": "protein-complex assay", "in_short": "(§3)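 Purified tubulin polymerisation followed as absorbance increase over about 4000 s. Vmax (mOD/min) is taken as the read-out, with final polymer mass also noted. Compound is tested at 2.5, 5, 10 and 25 µM alongside untreated control, paclitaxel 10 µM (enhancer) and nocodazole 10 µM (inhibitor). Curves are the average of three independent experiments.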"}, "NCI-H358 [10]": {"tested_on": "NCI-H358", "assay": "Cell cycle arrest in human NCI-H358 cells assessed as accumulation of cells at G0/G1 phase at IC50 concentration after 12 hrs by flow cytometry in presence of nocodazole for 18 hrs (reference value: 40%)", "format": "functional"}, "[11]": {"assay": "Cell cycle arrest in mouse BNL-CL2 cells assessed as accumulation of cells at G2/M phase at IC50 concentration after 48 hrs by flow cytometry (reference value: 23%)", "format": "functional", "in_short": "as §2"}, "[12]": {"assay": "AUC (0 to t) in BALB/c mouse at 10 mg/kg, po", "format": "ADME, organism-based", "set-up": "dose 10 mg/kg, route oral", "conditions": "plasma", "in_short": "as §1"}, "LS174T [13]": {"tested_on": "LS174T", "assay": "Induction of p21 level in p53+, pRb+ human LS 174T cells at IC50 concentration after 24 hrs by Western blot analysis"}, "[14]": {"assay": "AUC (0 to infinity) in BALB/c mouse at 10 mg/kg, po", "format": "ADME, organism-based", "set-up": "time infinity, dose 10 mg/kg, route oral", "conditions": "plasma", "in_short": "as §1"}, "[15]": {"assay": "Displacement of ethidium bromide from closed circular plasmid DNA (unknown origin) by fluorescence quenching assay"}, "BNL-CL2": {"tested_on": "BNL-CL2", "assay": "Cell cycle arrest in mouse BNL-CL2 cells assessed as accumulation of cells at G2/M phase at IC70 concentration after 48 hrs by flow cytometry", "format": "functional, cell-based", "in_short": "as §2"}, "NCI-H358 [16]": {"tested_on": "NCI-H358", "assay": "Induction of apoptosis in p53 null, […] human NCI-H358 cells assessed as fragmented nuclei/distrupted cell membrane after 24 hrs by DAPI staining-based flow cytometry"}, "Tubulin (Homo sapiens) [17]": {"target": "T1, Tubulin (Homo sapiens)", "assay": "Inhibition of tubulin polymerization in p53+, pRb+ human A549 cells assessed as paclitaxel-mediated polymerization treated followed by compound treatment measured after 30 mins by Western blot analysis", "format": "cell-based"}, "A549": {"tested_on": "A549", "assay": "Cell cycle arrest in human A549 cells assessed as accumulation of cells at S phase at IC50 concentration after 24 hrs by flow cytometry (reference value: 29%)", "format": "functional"}, "NCI-H1299 [18]": {"tested_on": "NCI-H1299", "assay": "Induction of apoptosis in p53 null, pRb+ human NCI-H1299 cells assessed as fragmented nuclei/distrupted cell membrane at 1 to 10 uM by DAPI staining-based flow cytometry", "conditions": "TDE = time-dependent effect"}, "[19]": {"assay": "Volume of distribution in BALB/c mouse at 1 mg/kg, iv", "format": "ADME, organism-based", "set-up": "dose 1 mg/kg, route intravenous", "conditions": "in vivo", "in_short": "as §1"}, "MiaPaCa [20]": {"tested_on": "MiaPaCa", "assay": "Induction in cyclin B1 level in p53His273 mutant, pRb+ human MiaPaCa cells at IC50 concentration after 48 hrs by Western blot analysis", "format": "functional"}, "NCI-H358 [21]": {"tested_on": "NCI-H358", "assay": "Cell cycle arrest in human NCI-H358 cells assessed as accumulation of cells at G0/G1 phase at IC50 concentration after 18 hrs by flow cytometry in presence of […] uM hydroxyurea for 18 hrs (reference value: 50%)", "format": "functional"}, "[22]": {"assay": "Solubility in simulated intestinal fluid", "format": "ADME"}, "[23]": {"assay": "Cell cycle arrest in mouse BNL-CL2 cells assessed as accumulation of cells at S phase at IC50 concentration after 48 hrs by flow cytometry (reference value: 15%)", "format": "functional", "in_short": "as §2"}, "LS174T [24]": {"tested_on": "LS174T", "assay": "Reduction cyclin B1 level in p53+, pRb+ human LS 174T cells at IC50 concentration after 24 hrs by Western blot analysis"}, "[25]": {"assay": "Growth inhibition of mouse BNL-CL2 cells after 48 hrs by MTT assay", "format": "functional, cell-based", "conditions": "BNL CL.2, 48 h", "in_short": "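MTT cell proliferation assay. IC50 (µM) was defined as the concentration giving 50% inhibition of cell growth.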"}, "[26]": {"target": "CDK6/cyclin D1 (Homo sapiens) (UniProt P24385+Q00534)", "assay": "Inhibition of human CDK6/cyclinD1 assessed as enzyme activity at 10 uM", "format": "protein-complex assay"}, "Tubulin (Homo sapiens) [27]": {"target": "T1, Tubulin (Homo sapiens)", "assay": "Inhibition of tubulin (unknown origin) polymerization assessed as decrease in Vmax measured at 5 uM by spectrophotometry", "format": "protein-complex assay", "in_short": "as §3"}},
  "note": "Calls of active or inactive are those of the source.",
  "data": [
    {"molecule": "CN(CCc1c[nH]c2ccccc12)C(=O)c1ccc(-c2ccccc2)cc1", "values": [
      {"measurement": "inhibition", "setting": "[1]", "result": "inactive"},
      {"measurement": "inhibition at 10 µM", "setting": "CYP2D6", "result": 14, "unit": "%"},
      {"measurement": "Cmax", "setting": "[2]", "result": 190, "unit": "ng/mL"},
      {"measurement": "inhibition", "setting": "[3]", "result": "inactive"},
      {"measurement": "Activity", "setting": "[4]", "result": 34, "unit": "%"},
      {"measurement": "Activity", "setting": "MiaPaCa [5]", "result": "inactive"},
      {"measurement": "inhibition", "setting": "Homo sapiens", "result": "inactive"},
      {"measurement": "Activity", "setting": "[6]", "result": 31, "unit": "%"},
      {"measurement": "Activity", "setting": "Mus musculus", "result": "Non-toxic"},
      {"measurement": "Activity", "setting": "NCI-H1299 [7]", "result": "Dose-dependent effect"},
      {"measurement": "solubility", "setting": "[8]", "result": 125, "unit": "µg/mL"},
      {"measurement": "Activity (milli optical density/minute)", "setting": "Tubulin (Homo sapiens) [9]", "result": 6.2},
      {"measurement": "Activity", "setting": "NCI-H358 [10]", "result": 7, "unit": "%"},
      {"measurement": "Activity", "setting": "[11]", "result": 54, "unit": "%"},
      {"measurement": "AUC(0-t)", "setting": "[12]", "result": 172, "unit": "ng·h/mL"},
      {"measurement": "Activity", "setting": "LS174T [13]", "result": "Active"},
      {"measurement": "AUC(0-inf)", "setting": "[14]", "result": 182, "unit": "ng·h/mL"},
      {"measurement": "inhibition", "setting": "[15]", "result": "inactive"},
      {"measurement": "Activity", "setting": "BNL-CL2", "result": "Active"},
      {"measurement": "Activity", "setting": "NCI-H358 [16]", "result": "Dose-dependent effect"},
      {"measurement": "inhibition", "setting": "Tubulin (Homo sapiens) [17]", "result": "Dose-dependent effect"},
      {"measurement": "Activity", "setting": "A549", "result": 4, "unit": "%"},
      {"measurement": "Activity", "setting": "NCI-H1299 [18]", "result": "tde"},
      {"measurement": "Vd", "setting": "[19]", "result": 2.52, "unit": "L/kg"},
      {"measurement": "Activity", "setting": "MiaPaCa [20]", "result": "Active"},
      {"measurement": "Activity", "setting": "NCI-H358 [21]", "result": 16, "unit": "%"},
      {"measurement": "solubility", "setting": "[22]", "result": 5, "unit": "µg/mL"},
      {"measurement": "Activity", "setting": "[23]", "result": 9, "unit": "%"},
      {"measurement": "inhibition", "setting": "LS174T [24]", "result": "Active"},
      {"measurement": "IC50", "setting": "[25]", "result": 2600, "unit": "nM"},
      {"measurement": "inhibition", "setting": "[26]", "result": "inactive"},
      {"measurement": "Activity (milli optical density/minute)", "setting": "Tubulin (Homo sapiens) [27]", "result": 2.1}
    ]}
  ]
}
